The source of these data is ChEMBL document CHEMBL1142866, “Synthesis and preliminary evaluation of 18F- or 11C-labeled bicyclic nucleoside analogues as potential probes for imaging varicella-zoster virus thymidine kinase gene expression using positron emission tomography” (J Med Chem, 2007).

One data set concerns the target T1, Thymidine kinase (Human alphaherpesvirus 1, UniProt Q9QNF7).
T1 sequence (Q9QNF7 whole entry): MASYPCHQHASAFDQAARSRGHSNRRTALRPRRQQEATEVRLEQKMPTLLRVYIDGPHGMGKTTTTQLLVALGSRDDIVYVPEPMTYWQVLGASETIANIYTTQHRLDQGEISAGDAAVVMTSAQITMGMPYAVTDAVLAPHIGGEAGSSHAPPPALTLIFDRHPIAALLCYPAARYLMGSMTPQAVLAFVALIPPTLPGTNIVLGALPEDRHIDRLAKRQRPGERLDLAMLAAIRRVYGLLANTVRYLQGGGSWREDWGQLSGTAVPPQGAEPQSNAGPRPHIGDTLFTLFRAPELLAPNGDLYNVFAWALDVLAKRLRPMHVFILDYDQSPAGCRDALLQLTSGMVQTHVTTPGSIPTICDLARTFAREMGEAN
Nature of the data set: Inhibition of recombinant HSV-1 TK assessed as [CH3-H3]dThd phosphorylation. In short, it runs like this:
(§1)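 Purified recombinant VZV TK (7.75 ng), HSV-1 TK (226 ng) or cytosolic TK-1 (455 ng). Buffer: 50 mM Tris-HCl pH 8.0, 2.5 mM MgCl2, 10 mM DTT, 2.5 mM ATP, 1.0 mg/mL BSA, 10 mM NaF, 1 µM [CH3-3H]dThd final. Incubated 30 min at 37 °C (linear range) with graded compound concentrations. Product caught on DE-81 disks, washed, scintillation-counted. IC50 is 50% inhibition of dThd phosphorylation.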

The nature of data set [1]: Inhibition of recombinant VZV TK assessed as [CH3-H3]dThd phosphorylation. Also noted: species or system Human alphaherpesvirus 3. A digest of the protocol:
as §1

Data set [2] has as its target T2, Thymidine kinase, cytosolic (Homo sapiens, UniProt P04183).
T2 sequence (P04183 whole entry): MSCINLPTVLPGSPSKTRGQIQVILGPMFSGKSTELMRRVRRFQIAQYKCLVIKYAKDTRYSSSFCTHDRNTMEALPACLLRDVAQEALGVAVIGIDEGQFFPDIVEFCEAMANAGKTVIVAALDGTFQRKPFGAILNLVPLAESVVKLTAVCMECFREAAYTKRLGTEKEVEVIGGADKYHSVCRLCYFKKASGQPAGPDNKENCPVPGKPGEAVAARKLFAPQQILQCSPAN
Kind of data set: Inhibition of recombinant cytosolic TK-1 assessed as [CH3-H3]dThd phosphorylation. A digest of the protocol: as §1

Data set [3] has as its system OST. Kind of data set: Cytotoxicity against OST cells expressing VZV TK. It is filed as cell-based. As to conditions: human. A digest of the protocol: (§2)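 OST TK- control cells and OST TK- cells expressing HSV-1 TK or VZV TK were cultured 5 days with graded compound concentrations. Cells were then trypsinized and counted on a Coulter counter. CC50 is the concentration in µM that reduces cell number by 50%.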

Data set [4] concerns OST. Kind of data set: Cytotoxicity against OST cells expressing HSV1 TK. It is filed as cell-based. As to conditions: human. A digest of the protocol:
as §2

With `Nc1nc2c(ncn2CCC(CO)CF)c(=O)[nH]1` (stereo not given), the IC50 on Thymidine kinase came to 9 µM.
Turning to `COc1cccc(-c2cc3cn([C@H]4C[C@H](O)[C@@H](CO)O4)c(=O)nc3o2)c1`, the values for the IC50 (in data set [1]; on Thymidine kinase; in data set [2]) were 4.8 µM, more than 500 µM and more than 500 µM, respectively. The Activity entry in the data set on OST [3] and in the data set with OST [4] was “Not Active” in each case.
Regarding `O=c1nc2oc(-c3ccccc3F)cc2cn1C1C[C@H](O)[C@@H](CO)O1` (stereo not given in full), the IC50 in data set [1] is 0.28 µM; at Thymidine kinase, more than 500 µM; in data set [2], more than 500 µM.
With `Nc1nc2c(ncn2CCC(CO)CO)c(=O)[nH]1` [PENCICLOVIR], the IC50 at Thymidine kinase was 11 µM.
In the case of `O=c1nc2oc(-c3cccc(O)c3)cc2cn1[C@H]1C[C@H](O)[C@@H](CO)O1`, the IC50 in data set [1] was 2.6 µM; at Thymidine kinase, more than 500 µM; in data set [2] it was more than 500 µM. Besides, the Activity entry with OST [3] and in the data set with OST [4] was “Not Active” in each case.
